The nature of series [1]: folding enthalpy; higher = less favourable; fluorescence melt of hairpins on a sequencing array, two-state fit. The settings on record: sodium 0.088 M. A digest of the protocol: (§1)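 Melting temperature and folding enthalpy were obtained by bootstrapped two-state fitting. Fits used Cy3 fluorescence of library hairpins with annealed Cy3 and quencher oligos on a sequenced MiSeq flow cell, imaged in 50 mM Na-HEPES pH 8.0, 25 mM NaCl in 2.5 °C steps up to 60 °C and normalised to pre-quench Cy3 and control constructs. Four replicates were combined by inverse-variance weighting, and fitted temperatures were raised by 9.35 °C to match UV melts.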

A short description of series [2]: melting temperature; fluorescence melt of hairpins on a sequencing array, two-state fit, raised by 9.35 °C to match UV melts. To be noted: sodium 0.088 M. A digest of the protocol: as §1

Turning to GGAATCCCGAAAGGGTCC (((..(((....)))))), the folding enthalpy in series [1] is -13.2 kcal/mol. For the same sequence, in series [2], the Tm is 33 °C.
For GGAATCCGAAAGGACTCC (((.(((....))).))) the same measures were -26.2 kcal/mol and 46.3 °C.
With GGAATCCGAAAGGATCC (((.(((....)))))), in series [1], the folding enthalpy is -19.6 kcal/mol. Besides, in series [2], the Tm was 50 °C.
Consider GGAATCGAAAGATGATCC ((((((....)))..))), for which, in series [1], the folding enthalpy was -17.8 kcal/mol. For the same sequence, in series [2], the Tm was 29 °C.
For GGAATCGAAAGATTCC ((((((....)))))) the same measures were -32.3 kcal/mol and 64.3 °C.
For GGAATGCCGAAAGGCTCC (((..(((....)))))) the same measures were -10.2 kcal/mol and 34.5 °C.
Turning to GGAATGCGAAAGCAATCC (((.(((....))).))), the folding enthalpy in series [1] is -25.6 kcal/mol. Moreover, the Tm in series [2] stood at 50.9 °C.
With GGAATGCGAAAGCAGTCC (((.(((....))).))), in series [1], the folding enthalpy is -36.6 kcal/mol. Further, the Tm in series [2] is 61.2 °C.
For GGAATGGGAAACTGTTCC ((((..(....)..)))) the same measures were -25.8 kcal/mol and 35 °C.
For GGAATTCGAAAGAATCC (((.(((....)))))) the same measures were -20.9 kcal/mol and 39 °C.
Take GGAATTGAAAAATTCC ((((((....)))))): the folding enthalpy in series [1] is -28.9 kcal/mol. For the same sequence, the Tm in series [2] is 48 °C.
On the same counts, the results for GGAATTGGAAACAATTCC (((((((....))))))) are -45.1 kcal/mol and 56.3 °C.
On the same counts, the results for GGACAACGAAAGTTTTCC (((.(((....))).))) are -29.2 kcal/mol and 41.2 °C.
On the same counts, the results for GGACAAGGAAACTTGTCC (((((((....))))))) are -45 kcal/mol and 61 °C.
On to GGACACGAAAGTGCATCC ((((((....)))..))), for which the folding enthalpy in series [1] was -11.8 kcal/mol. Besides, in series [2], the Tm was 32.7 °C.
For GGACACGAAAGTGCCTCC ((((((....)))..))) the same measures were -16.7 kcal/mol and 42.1 °C.
For GGACACGAAAGTGGATCC ((((((....)))..))) the same measures were -15.6 kcal/mol and 40.3 °C.
On the same counts, the results for GGACACGGAAACGCGTCC ((((.((....)).)))) are -46.4 kcal/mol and 54.6 °C.
For the sequence GGACACGGAAACGTATCC (((.(((....))).))), in series [1], the folding enthalpy is -27.4 kcal/mol. Moreover, the Tm in series [2] turned out to be 40.9 °C.
As for GGACACGGAAACGTGTTC (.(((((....))))).), in series [1], the folding enthalpy is -24.8 kcal/mol. Moreover, the Tm in series [2] stood at 54.9 °C.
For GGACAGGCGAAAGCCTCC (((..(((....)))))) the same measures were -9.93 kcal/mol and 31.1 °C.
For GGACAGGGAAACTTGTCC (((((.(....).))))) the same measures were -37.1 kcal/mol and 49 °C.
For GGACCAGGAAACTGACCC ((..(((....)))..)) the same measures were -10.6 kcal/mol and 23.5 °C.
With GGACCCGAAAGGGATCC ((((((....))).))), in series [1], the folding enthalpy is -20.8 kcal/mol. Besides, in series [2], the Tm turned out to be 54.2 °C.
On to GGACCCGAAAGGGGATCC ((((((....)))..))), for which the folding enthalpy in series [1] is -14.8 kcal/mol. Besides, the Tm in series [2] was 51.4 °C.
For the sequence GGACCCGAAAGGGTATCC ((((((....)))..))), the folding enthalpy in series [1] was -11 kcal/mol. Besides, in series [2], the Tm was determined as 38.9 °C.
For GGACCCGGAAACAGGTCC (((((.(....).))))) the same measures were -39.7 kcal/mol and 49.4 °C.
For GGACCCGGAAACGGATCC (((.(((....))).))) the same measures were -38.5 kcal/mol and 49.8 °C.
On the same counts, the results for GGACCCTCGAAAGAGTCC (((..(((....)))))) are -16.3 kcal/mol and 35.9 °C.
On to GGACCGGGAAACCGACCC ((..(((....)))..)), for which the folding enthalpy in series [1] was -18 kcal/mol. Further, in series [2], the Tm stood at 31.1 °C.
For the sequence GGACCGTCGAAAGACTCC (((..(((....)))))), the folding enthalpy in series [1] was -12.9 kcal/mol. Further, the Tm in series [2] stood at 30.7 °C.
For the sequence GGACCTCCGAAAGGATCC (((..(((....)))))), the folding enthalpy in series [1] was -13.3 kcal/mol. Moreover, in series [2], the Tm came out at 28.7 °C.
For GGACCTGGAAACAGATCC (((.(((....))).))) the same measures were -28.7 kcal/mol and 40.2 °C.
For GGACCTGGAAACGGGTCC (((((.(....).))))) the same measures were -45 kcal/mol and 58.3 °C.
For GGACGACCGAAAGGTTCC (((..(((....)))))), in series [1], the folding enthalpy is -13.8 kcal/mol. Besides, the Tm in series [2] worked out at 31.3 °C.
Regarding GGACGAGCGAAAGCTTCC (((..(((....)))))), the folding enthalpy in series [1] is -9.29 kcal/mol. In addition, the Tm in series [2] was 29.5 °C.
On to GGACGCGAAAGCGAATCC ((((((....)))..))), for which the folding enthalpy in series [1] was -13.5 kcal/mol. Also, in series [2], the Tm was determined as 36.5 °C.
For GGACGCGAAAGCGCTTCC ((((((....)))..))) the same measures were -13.2 kcal/mol and 47.5 °C.
On the same counts, the results for GGACGCGAAAGCGTGTCC ((((((....)))..))) are -12.7 kcal/mol and 54 °C.
On the same counts, the results for GGACGCGGAAACGCACCC ((..(((....)))..)) are -10.1 kcal/mol and 33.7 °C.
Turning to GGACGCGGAAACGTGTCC ((((.((....)).)))), in series [1], the folding enthalpy is -43.4 kcal/mol. Besides, the Tm in series [2] turned out to be 62.2 °C.
On the same counts, the results for GGACGGGGAAACCTGTCC ((((.((....)).)))) are -44.5 kcal/mol and 56.8 °C.
For GGACTACGAAAGTACTCC (((.(((....))).))) the same measures were -13.3 kcal/mol and 34.9 °C.
On the same counts, the results for GGACTACGAAAGTATTCC (((.(((....))).))) are -34.8 kcal/mol and 39.2 °C.
Consider GGACTAGGAAACTAGCCC ((.((((....)))).)), for which the folding enthalpy in series [1] is -24.5 kcal/mol. Also, in series [2], the Tm worked out at 42.1 °C.
On the same counts, the results for GGACTAGGAAACTAGTCC (((((((....))))))) are -44 kcal/mol and 61.5 °C.
For GGACTAGGAAACTAGTTC (.(((((....))))).) the same measures were -31.9 kcal/mol and 41.3 °C.
For GGACTCGAAAGAGCATCC ((((((....)))..))) the same measures were -9.49 kcal/mol and 24.9 °C.
For GGACTCGAAAGAGGATCC ((((((....)))..))), the folding enthalpy in series [1] is -17.9 kcal/mol. The Tm in series [2] worked out at 37 °C.
For GGACTCGAAAGAGGCTCC ((((((....)))..))) the same measures were -13.3 kcal/mol and 48.9 °C.
For GGACTCGAAAGAGTTTCC ((((((....)))..))) the same measures were -13.8 kcal/mol and 36.8 °C.
For GGACTCGGAAACGAATCC (((.(((....))).))) the same measures were -26.7 kcal/mol and 40.9 °C.
On to GGACTCGGAAACGGGTCC ((((.((....)).)))), for which the folding enthalpy in series [1] is -36.4 kcal/mol. The Tm in series [2] came to 57.4 °C.
For GGACTGAAAAGTCC (((((....))))) the same measures were -25.9 kcal/mol and 59.9 °C.
Regarding GGACTGGAAACAGTCC ((((((....)))))), the folding enthalpy in series [1] was -30.2 kcal/mol. For the same sequence, in series [2], the Tm came to 59.8 °C.

The values are drawn from the array DNA melting data of Ke et al. (doi:10.1101/2024.01.08.574731).
